Results: ChEMBL document CHEMBL4118097, “Selective Inhibitors of Dual Leucine Zipper Kinase (DLK, MAP3K12) with Activity in a Model of Alzheimer's Disease” (J Med Chem, 2017)

How the values were obtained:
[1] = target: Serine/threonine-protein kinase PLK3 (Homo sapiens) (UniProt Q9H4B4); experiment: Inhibition of GST-tagged human PLK3 catalytic domain expressed in baculovirus expression system at 1 uM by FRET assay relative to control
[2] = target: Platelet-derived growth factor receptor alpha (Homo sapiens) (UniProt P16234); experiment: Inhibition of recombinant GST-tagged human PDGFRalpha cytoplasmic domain expressed in baculovirus expression system at 1 uM by FRET assay relative to control
Summary of the method: (§1)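 Single-point screen at 1 μM compound in a 220-kinase panel run by Life Technologies (SelectScreen). Z′-LYTE format: phosphorylation of a labeled peptide substrate read by FRET. Values are reported as percent inhibition.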

[3] = target: Phosphorylase b kinase gamma catalytic chain, skeletal muscle/heart isoform (Homo sapiens) (UniProt Q16816); experiment: Inhibition of recombinant full length GST-tagged human PHKgamma1 expressed in baculovirus expression system at 1 uM by FRET assay relative to control
Summary of the method: (§2)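 Single-concentration screen at 1 μM in Life Technologies SelectScreen, across a 220-kinase panel. Z′-LYTE format measures phosphorylation of a labeled peptide by FRET. Results are reported as percent inhibition.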

[4] = target: Tyrosine-protein kinase JAK1 (Homo sapiens) (UniProt P23458); experiment: Inhibition of recombinant GST-tagged human JAK1 catalytic domain (866 to 1154 residues) expressed in baculovirus expression system at 1 uM by FRET relative to control; summary of the method: as §1
[5] = target: Dual specificity tyrosine-phosphorylation-regulated kinase 4 (Homo sapiens) (UniProt Q9NR20); experiment: Inhibition of full length recombinant GST-tagged human DYRK4 expressed in baculovirus expression system at 1 uM by FRET assay relative to control
[6] = target: Mitogen-activated protein kinase kinase kinase 11 (Homo sapiens, UniProt Q16584); experiment: Inhibition of recombinant human full length GST-tagged MLK3 expressed in baculovirus expression system by FRET assay
Mitogen-activated protein kinase kinase kinase 11, sequence (Q16584 whole entry): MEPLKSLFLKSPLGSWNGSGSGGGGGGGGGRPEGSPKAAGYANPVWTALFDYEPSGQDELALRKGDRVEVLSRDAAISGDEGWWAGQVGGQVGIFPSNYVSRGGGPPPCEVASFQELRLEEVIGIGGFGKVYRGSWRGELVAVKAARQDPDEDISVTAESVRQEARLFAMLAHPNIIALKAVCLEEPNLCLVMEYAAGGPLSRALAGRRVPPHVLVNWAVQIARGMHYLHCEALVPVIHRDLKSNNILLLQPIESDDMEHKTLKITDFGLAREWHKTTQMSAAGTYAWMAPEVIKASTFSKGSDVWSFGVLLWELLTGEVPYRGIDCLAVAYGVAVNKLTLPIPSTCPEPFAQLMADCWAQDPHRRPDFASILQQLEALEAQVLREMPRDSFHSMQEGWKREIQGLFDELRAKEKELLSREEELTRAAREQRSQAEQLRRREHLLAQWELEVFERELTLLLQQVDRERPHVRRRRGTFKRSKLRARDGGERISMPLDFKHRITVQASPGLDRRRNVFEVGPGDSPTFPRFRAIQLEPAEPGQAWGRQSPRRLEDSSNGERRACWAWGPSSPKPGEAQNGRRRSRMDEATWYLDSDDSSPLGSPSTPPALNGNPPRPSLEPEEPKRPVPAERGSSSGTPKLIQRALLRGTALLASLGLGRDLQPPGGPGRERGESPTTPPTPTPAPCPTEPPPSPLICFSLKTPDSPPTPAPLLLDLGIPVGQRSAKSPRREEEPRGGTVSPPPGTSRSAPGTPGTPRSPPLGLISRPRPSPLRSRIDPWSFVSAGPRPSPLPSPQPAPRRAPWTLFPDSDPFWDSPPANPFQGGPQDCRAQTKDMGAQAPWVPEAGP

[7] = target: Glycogen synthase kinase-3 alpha (Homo sapiens) (UniProt P49840); experiment: Inhibition of GSK3alpha (unknown origin) at 1 uM by FRET relative to control
Glycogen synthase kinase-3 alpha (Homo sapiens), sequence (P49840 2-483 limits assumed): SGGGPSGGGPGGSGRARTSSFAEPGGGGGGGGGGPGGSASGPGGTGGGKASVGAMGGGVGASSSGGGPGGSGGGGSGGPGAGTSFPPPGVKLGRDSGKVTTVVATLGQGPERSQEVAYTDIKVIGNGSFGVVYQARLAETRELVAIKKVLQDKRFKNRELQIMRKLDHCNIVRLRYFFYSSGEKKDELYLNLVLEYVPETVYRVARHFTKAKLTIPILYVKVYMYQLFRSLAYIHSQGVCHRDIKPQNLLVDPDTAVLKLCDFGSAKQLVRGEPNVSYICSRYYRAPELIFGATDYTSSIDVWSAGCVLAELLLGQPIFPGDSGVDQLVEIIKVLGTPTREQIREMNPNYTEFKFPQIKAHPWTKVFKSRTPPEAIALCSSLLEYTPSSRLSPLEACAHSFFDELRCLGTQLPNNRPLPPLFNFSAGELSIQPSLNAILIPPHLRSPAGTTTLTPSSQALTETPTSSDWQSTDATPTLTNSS

[8] = target: Homeodomain-interacting protein kinase 4 (Homo sapiens) (UniProt Q8NE63); experiment: Inhibition of recombinant full length GST-tagged human HIPK4 expressed in baculovirus expression system at 1 uM by FRET relative to control; summary of the method: as §2
Homeodomain-interacting protein kinase 4 (Homo sapiens), sequence (Q8NE63 whole entry): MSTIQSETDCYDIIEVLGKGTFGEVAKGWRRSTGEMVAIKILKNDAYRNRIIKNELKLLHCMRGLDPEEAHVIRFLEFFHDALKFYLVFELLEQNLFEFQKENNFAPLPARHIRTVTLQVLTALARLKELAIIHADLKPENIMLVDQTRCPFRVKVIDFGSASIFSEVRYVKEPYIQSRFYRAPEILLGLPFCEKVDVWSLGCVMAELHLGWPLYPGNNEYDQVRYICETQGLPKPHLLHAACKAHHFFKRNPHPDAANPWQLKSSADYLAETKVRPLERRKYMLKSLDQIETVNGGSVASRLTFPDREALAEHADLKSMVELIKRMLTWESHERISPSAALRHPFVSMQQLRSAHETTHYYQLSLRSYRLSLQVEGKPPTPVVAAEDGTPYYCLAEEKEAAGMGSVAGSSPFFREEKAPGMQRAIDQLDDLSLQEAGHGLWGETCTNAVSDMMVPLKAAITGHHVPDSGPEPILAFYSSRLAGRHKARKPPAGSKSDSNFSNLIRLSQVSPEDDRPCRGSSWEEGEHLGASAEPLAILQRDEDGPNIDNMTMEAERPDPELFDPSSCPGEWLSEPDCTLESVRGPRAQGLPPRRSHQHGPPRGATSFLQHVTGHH

[9] = target: Muscarinic acetylcholine receptor M2 (Homo sapiens) (UniProt P08172); experiment: Binding affinity to recombinant human M2 acetylcholine receptor at 10 uM relative to control
Summary of the method: (§3)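 Broad radioligand-binding and enzyme screening panel covering 42 targets (biogenic amine and neuropeptide receptors, ion channels, neurotransmitter transporters, acetylcholinesterase). Single test concentration of 10 μM. Results expressed as binding relative to control, with a hit defined as >50% of control.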

[10] = target: Ribosomal protein S6 kinase alpha-5 (Homo sapiens) (UniProt O75582); experiment: Inhibition of recombinant full length GST-tagged human MSK1 expressed in baculovirus at 1 uM by FRET assay relative to control; summary of the method: as §2
[11] = target: MAP/microtubule affinity-regulating kinase 3 (Homo sapiens) (UniProt P27448); experiment: Inhibition of recombinant full length GST-tagged human MARK3 expressed in baculovirus expression system at 1 uM by FRET assay relative to control; summary of the method: as §2
[12] = target: Protein kinase C epsilon type (Homo sapiens) (UniProt Q02156); experiment: Inhibition of recombinant full length human PKCepsilon expressed in baculovirus expression system at 1 uM by FRET assay relative to control
[13] = target: Acetylcholinesterase (Homo sapiens) (UniProt P22303); experiment: Binding affinity to acetylcholinesterase (unknown origin) at 10 uM relative to control; summary of the method: as §3
[14] = target: Mitogen-activated protein kinase 8 (Homo sapiens, UniProt P45983); experiment: Inhibition of recombinant full length His-tagged human JNK1alpha1 expressed in baculovirus expression system by FRET assay
[15] = target: Cytoplasmic tyrosine-protein kinase BMX (Homo sapiens) (UniProt P51813); experiment: Inhibition of recombinant full length His-tagged human Bmx cytoplasmic domain expressed in Baculovirus expression system at 1 uM by FRET assay relative to control
[16] = target: Dual specificity tyrosine-phosphorylation-regulated kinase 3 (Homo sapiens) (UniProt O43781); experiment: Inhibition of full length recombinant GST-tagged human DYRK3 expressed in baculovirus expression system at 1 uM by FRET assay relative to control
[17] = target: Phosphatidylinositol 4,5-bisphosphate 3-kinase catalytic subunit alpha isoform (Homo sapiens) (UniProt P42336); experiment: Inhibition of PI3KA (unknown origin) at 1 uM by FRET assay relative to control
[18] = target: Dual specificity protein kinase CLK1 (Homo sapiens) (UniProt P49759); experiment: Inhibition of recombinant human GST-tagged CLK1 catalytic domain(129 to 484 residues)expressed in Escherichia coli at 1 uM by FRET assay relative to control
[19] = target: Mitogen-activated protein kinase kinase kinase kinase 5 (Homo sapiens) (UniProt Q9Y4K4); experiment: Inhibition of recombinant full length His-tagged human KHS1 expressed in baculovirus expression system at 1 uM by FRET assay relative to control
[20] = target: Mitogen-activated protein kinase 10 (Homo sapiens, UniProt P53779); experiment: Inhibition of recombinant full length GST-tagged human JNK3 expressed in baculovirus expression system by FRET assay
[21] = target: LIM domain kinase 1 (Homo sapiens) (UniProt P53667); experiment: Inhibition of recombinant His-tagged human LIMK1 catalytic domain (285 to 638 residues) expressed in baculovirus expression system at 1 uM by FRET assay relative to control; summary of the method: as §1
[22] = target: Activin receptor type-1 (Homo sapiens) (UniProt Q04771); experiment: Inhibition of recombinant GST-tagged human ALK2 catalytic domain (147 to end residues) at 1 uM by FRET assay relative to control
[23] = target: Rho-associated protein kinase 2 (Homo sapiens) (UniProt O75116); experiment: Inhibition of recombinant N-terminal GST-tagged human ROCK2 catalytic domain (1 to 552 residues) expressed in baculovirus expression system at 1 uM by FRET assay relative to control; summary of the method: as §2
Rho-associated protein kinase 2 (Homo sapiens), sequence (O75116 whole entry, looked up, the tested form may be a part): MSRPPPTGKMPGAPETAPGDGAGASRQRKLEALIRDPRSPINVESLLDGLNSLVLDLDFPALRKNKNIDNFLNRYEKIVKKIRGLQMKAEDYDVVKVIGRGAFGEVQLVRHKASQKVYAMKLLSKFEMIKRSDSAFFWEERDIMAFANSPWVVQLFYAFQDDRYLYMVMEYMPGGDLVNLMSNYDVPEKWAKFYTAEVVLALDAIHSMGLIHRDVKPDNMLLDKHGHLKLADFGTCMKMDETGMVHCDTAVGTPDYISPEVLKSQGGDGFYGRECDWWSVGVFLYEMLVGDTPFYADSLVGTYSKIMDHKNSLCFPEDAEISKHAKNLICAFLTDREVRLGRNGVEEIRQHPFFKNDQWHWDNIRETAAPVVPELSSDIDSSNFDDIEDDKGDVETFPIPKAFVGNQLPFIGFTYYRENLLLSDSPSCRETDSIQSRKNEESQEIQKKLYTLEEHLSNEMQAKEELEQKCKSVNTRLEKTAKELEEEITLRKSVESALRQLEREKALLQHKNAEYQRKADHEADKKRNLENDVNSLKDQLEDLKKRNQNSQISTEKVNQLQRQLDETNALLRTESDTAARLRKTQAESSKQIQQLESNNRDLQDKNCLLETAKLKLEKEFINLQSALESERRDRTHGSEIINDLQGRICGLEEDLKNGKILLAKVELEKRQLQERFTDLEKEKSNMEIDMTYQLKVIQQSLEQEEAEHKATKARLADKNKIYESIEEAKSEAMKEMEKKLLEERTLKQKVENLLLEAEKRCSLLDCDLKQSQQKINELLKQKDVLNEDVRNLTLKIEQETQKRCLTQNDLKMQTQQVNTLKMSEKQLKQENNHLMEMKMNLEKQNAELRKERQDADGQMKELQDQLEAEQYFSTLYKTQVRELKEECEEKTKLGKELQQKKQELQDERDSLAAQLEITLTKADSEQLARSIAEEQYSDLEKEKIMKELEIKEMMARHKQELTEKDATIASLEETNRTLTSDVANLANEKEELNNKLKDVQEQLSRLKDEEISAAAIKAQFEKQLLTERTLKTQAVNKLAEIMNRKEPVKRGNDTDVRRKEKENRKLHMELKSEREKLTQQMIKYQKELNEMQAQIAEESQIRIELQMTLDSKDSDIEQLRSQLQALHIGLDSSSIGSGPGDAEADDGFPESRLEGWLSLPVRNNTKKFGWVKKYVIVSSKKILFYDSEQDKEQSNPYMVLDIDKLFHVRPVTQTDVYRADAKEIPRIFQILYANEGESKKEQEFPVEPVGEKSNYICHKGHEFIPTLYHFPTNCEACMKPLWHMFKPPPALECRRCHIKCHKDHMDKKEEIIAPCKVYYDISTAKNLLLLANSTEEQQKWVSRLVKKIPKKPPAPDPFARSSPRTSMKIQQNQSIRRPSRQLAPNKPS

[24] = target: Dual specificity protein kinase TTK (Homo sapiens) (UniProt P33981); experiment: Inhibition of recombinant full length GST-tagged human TTK expressed in baculovirus expression system at 1 uM by FRET assay relative to control
Dual specificity protein kinase TTK (Homo sapiens), sequence (P33981 whole entry, the tested form may be a part): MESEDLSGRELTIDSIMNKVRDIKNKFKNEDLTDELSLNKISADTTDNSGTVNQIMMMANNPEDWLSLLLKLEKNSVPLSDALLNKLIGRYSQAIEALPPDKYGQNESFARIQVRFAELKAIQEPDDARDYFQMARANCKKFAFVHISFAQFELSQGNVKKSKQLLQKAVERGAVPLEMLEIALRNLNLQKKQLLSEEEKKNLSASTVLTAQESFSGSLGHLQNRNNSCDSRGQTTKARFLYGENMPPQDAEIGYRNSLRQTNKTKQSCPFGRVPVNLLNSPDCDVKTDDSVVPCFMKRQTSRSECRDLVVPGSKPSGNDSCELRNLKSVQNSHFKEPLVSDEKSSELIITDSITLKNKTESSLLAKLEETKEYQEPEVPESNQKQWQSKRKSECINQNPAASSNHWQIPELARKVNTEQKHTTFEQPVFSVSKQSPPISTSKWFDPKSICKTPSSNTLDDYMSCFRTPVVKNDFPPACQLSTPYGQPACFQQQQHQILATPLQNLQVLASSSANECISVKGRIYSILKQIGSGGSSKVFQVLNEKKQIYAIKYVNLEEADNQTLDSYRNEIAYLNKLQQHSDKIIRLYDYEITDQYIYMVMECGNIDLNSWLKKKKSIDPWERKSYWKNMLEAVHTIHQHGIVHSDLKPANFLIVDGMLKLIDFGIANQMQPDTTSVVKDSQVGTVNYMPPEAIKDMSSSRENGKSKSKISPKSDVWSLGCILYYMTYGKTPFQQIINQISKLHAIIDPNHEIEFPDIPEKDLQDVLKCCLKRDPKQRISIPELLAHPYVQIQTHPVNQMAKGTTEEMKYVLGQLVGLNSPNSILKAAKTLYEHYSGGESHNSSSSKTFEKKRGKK

[25] = target: Muscle, skeletal receptor tyrosine-protein kinase (Homo sapiens) (UniProt O15146); experiment: Inhibition of recombinant GST-tagged human MUSK cytoplasmic domain expressed in baculovirus expression system at 1 uM by FRET assay relative to control; summary of the method: as §1
[26] = target: Aurora kinase A (Homo sapiens) (UniProt O14965); experiment: Inhibition of recombinant full length His-tagged human Aurora A expressed in baculovirus expression system at 1 uM by FRET assay relative to control
[27] = target: Receptor tyrosine-protein kinase erbB-4 (Homo sapiens) (UniProt Q15303); experiment: Inhibition of recombinant N-terminal GST-tagged human ErbB4 cytoplasmic domain expressed in baculovirus expression system at 1 uM by FRET assay relative to control; summary of the method: as §2
[28] = target: Mitogen-activated protein kinase 9 (Homo sapiens, UniProt P45984); experiment: Inhibition of recombinant full length His-tagged human JNK2 ([…]) expressed in baculovirus expression system at by FRET assay

Serine/threonine-protein kinase PLK3 (Homo sapiens), sequence (Q9H4B4 whole entry, looked up, the tested form may be a part): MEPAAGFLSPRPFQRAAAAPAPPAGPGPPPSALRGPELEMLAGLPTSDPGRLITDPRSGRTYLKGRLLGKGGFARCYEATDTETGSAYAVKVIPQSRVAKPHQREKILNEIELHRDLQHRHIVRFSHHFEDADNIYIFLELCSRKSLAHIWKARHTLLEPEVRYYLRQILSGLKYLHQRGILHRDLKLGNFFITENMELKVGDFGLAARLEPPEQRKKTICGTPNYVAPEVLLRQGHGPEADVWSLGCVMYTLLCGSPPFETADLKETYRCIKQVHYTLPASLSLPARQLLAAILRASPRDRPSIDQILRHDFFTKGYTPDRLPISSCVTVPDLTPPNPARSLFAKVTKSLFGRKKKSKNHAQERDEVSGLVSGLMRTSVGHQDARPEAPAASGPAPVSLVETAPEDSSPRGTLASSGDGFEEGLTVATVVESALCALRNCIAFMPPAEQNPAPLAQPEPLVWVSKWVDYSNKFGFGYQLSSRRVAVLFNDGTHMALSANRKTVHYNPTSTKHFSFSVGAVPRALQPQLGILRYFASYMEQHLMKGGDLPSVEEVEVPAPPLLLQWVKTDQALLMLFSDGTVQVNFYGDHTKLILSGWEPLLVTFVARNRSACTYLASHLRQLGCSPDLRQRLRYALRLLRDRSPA

Row | SMILES | inhibition [1] [%] | inhibition [2] [%] | inhibition [3] [%] | inhibition [4] [%] | inhibition [5] [%] | IC50 [6] [µM] | inhibition [7] [%] | inhibition [8] [%] | Activity [9] [%] | inhibition [10] [%] | inhibition [11] [%] | inhibition [12] [%] | Activity [13] [%] | IC50 [14] [µM] | inhibition [15] [%] | inhibition [16] [%] | inhibition [17] [%] | inhibition [18] [%] | inhibition [19] [%] | IC50 [20] [µM] | other results
1 | CC(C)n1nc(-c2cnc(N)c(OC(F)(F)F)c2)cc1[C@H]1[C@@H]2CN(C3COC3)C[C@@H]21 | -3.8 | 7.1 | 4 | 6.9 | -1.4 | > 10 | 7.8 | 40.7 | > 50 | 7.2 | 16.8 | 1.9 | > 50 | > 10 | 7.8 | 0.6 | -2.7 | 1.8 | 25.1 | > 10 | inhibition [21]: 7.7%; inhibition [22]: 10.9%; inhibition [23]: 7.2%; inhibition [24]: 14.2%; inhibition [25]: 4%; inhibition [26]: 16.2%; inhibition [27]: 2.5%; IC50 [28]: > 10 µM
2 | Nc1ncc(-c2cc([C@H]3[C@@H]4CN(C5COC5)C[C@@H]43)n(CC3CC3)n2)cc1C(F)(F)F | 0.6 | 11.1 | 3 | 3.9 | -1.6 | > 10 | 0.8 | 6.8 | > 50 | 1.9 | 14.1 | -5 | > 50 | > 10 | 14.1 | -7.9 | -9.8 | 2.1 | 22.2 | > 10 | inhibition [21]: 0.3%; inhibition [22]: 25.8%; inhibition [23]: -7.5%; inhibition [24]: 11.2%; inhibition [25]: 27.8%; inhibition [26]: 27.2%; inhibition [27]: 5.3%; IC50 [28]: > 10 µM
